# IMP-1 inh = IMP-1 metallo-beta-lactamase inhibitors, primary screen, biochemical, epi-absorbance readout, Pseudomonas aeruginosa enzyme | metallo-beta-lactamase IMP-1 (Pseudomonas aeruginosa) | purified IMP-1, nitrocefin hydrolysis, epi-absorbance fluorescence | inhibition, % at 5.6 µM | AID 1556, 2009 | 290,000 compounds, 0.45% hits;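 active = inhibition above the mean plus 3 SD of all compounds in the same screening run, cut at about 4.5% in these data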;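 also: 0% = IMP-1 with DMSO and 100% = DMSO wells lacking enzyme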
#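 System: Purified IMP-1 | Read-out basis: Percent enzyme inhibition | Controls: IMP-1 with DMSO as 0%, enzyme-free DMSO as 100% | Replicates: One well per compound | Doses: 5.6 µM nominal single concentration | Detection: Epi-absorbance fluorescence, 480 nm excitation, 530 nm emission | Incubation: 25 °C, 15 min preincubation, 25 min reaction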
# ATG4B inhibitor = ATG4B protease inhibitors, primary screen, biochemical, fluorescence, uHTS; ATG4B cleavage of LC3-PLA2, NBD-HPC fluorescence, 1 h; inhibition, % at 8.33 µM; 340,000 compounds, 0.51% hits; AID 504462, 2011; in the data active = inhibition above about 40%
# Target sequence (Q9Y4P1 whole entry, looked up): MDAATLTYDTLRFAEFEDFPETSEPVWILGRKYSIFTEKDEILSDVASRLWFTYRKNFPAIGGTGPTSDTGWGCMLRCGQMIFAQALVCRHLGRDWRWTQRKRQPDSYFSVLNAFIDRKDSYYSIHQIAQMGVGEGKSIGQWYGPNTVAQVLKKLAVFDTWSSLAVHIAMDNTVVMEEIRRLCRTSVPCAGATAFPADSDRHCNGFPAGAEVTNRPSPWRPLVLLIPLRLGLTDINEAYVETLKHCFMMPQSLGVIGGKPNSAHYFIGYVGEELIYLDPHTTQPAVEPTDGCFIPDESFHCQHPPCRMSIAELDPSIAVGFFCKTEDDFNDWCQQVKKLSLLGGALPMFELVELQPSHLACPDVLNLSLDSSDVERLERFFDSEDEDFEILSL
# HKDC1 inhibitor = HKDC1 hexokinase inhibitors, primary screen, biochemical, fluorescence, uHTS; Q2TB90; recombinant HKDC1, G6PDH/diaphorase resazurin coupled fluorescence; inhibition, % at 20 µM; 340,000 compounds, 0.16% hits;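 active = inhibition above about 35% when tested at 20 µM, limit read from the data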;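 also: plate controls were DMSO wells with enzyme for no effect and DMSO wells lacking enzyme for full effect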
#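 Assay system: recombinant HKDC1 hexokinase; detection: coupled resazurin fluorescence, excitation 525 nm, emission 613 nm; benchmarks: DMSO-plus-enzyme-mix negative control, buffer-substituted positive control; compound dosing: single 20 µM dose; schedule: 90 min at room temperature in dark; also added: glucose plus 1 mM ATP as hexokinase substrates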
# PvdQ inh = P. aeruginosa PvdQ acylase inhibitors, primary screen, biochemical, fluorescence, plate reader and imaging, single point | purified PvdQ acylase | 340,000 compounds, 0.063% hits | PvdQ acylase [Pseudomonas aeruginosa LESB58] | inhibition, % at 10 µM; in the data active = inhibition above about 30%, passing the limit was not always enough;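 also: 0% = vehicle neutral wells and 100% = reference inhibitor wells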
# VIM-2 inhibitor = VIM-2 metallo-beta-lactamase inhibitors, primary screen, biochemical, epi-absorbance readout, Pseudomonas aeruginosa enzyme. purified VIM-2, nitrocefin hydrolysis, epi-absorbance fluorescence. inhibition, % at 5.6 µM. 290,000 compounds, 0.89% hits;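 active = inhibition above the mean of all tested compounds plus 3 SD, cutoff set per screening run, cut at about 7.5% in these data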;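 also: red hydrolysis product quenches plate fluorescence so inhibitors raise well fluorescence; 0% = enzyme with DMSO and 100% = DMSO without enzyme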
# MIN6 prolif-1 = inducers of MIN6 beta-cell proliferation, primary screen, ATP luminescence, uHTS; MIN6 cells proliferation, ATPlite luminescence, 48 h; cells starved in 0.2% serum; 100% = growth in 10% serum; proliferation, % at 10 µM; 330,000 compounds, 0.29% hits;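 active = compounds whose signal lies at least 3.5 SD above the mean of all wells on their plate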;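 also: 0% = DMSO-treated cells in low-serum medium and 100% = 10% serum control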
# MIN6 prolif-2 = inducers of beta-cell proliferation in MIN6, confirmation, MIN6 cells, mouse; shares compounds with MIN6 prolif-1; ATPlite luminescence, 48 h; cells kept in 0.2% serum; scaled between 0.2% and 10% serum; proliferation increase, % at 50 µM; 920 tested, under 10 active; AID 463095, 2010;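 active = proliferation increase above 40% at any of the four tested concentrations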
# Active calls of the source: *; . = no result shown. Rows were chosen to be rich in hits. Some 2% of all compounds tested hit in one or more screens of this group.
SMILES,IMP-1 inh,ATG4B inhibitor,HKDC1 inhibitor,PvdQ inh,VIM-2 inhibitor,MIN6 prolif-1,MIN6 prolif-2
O=C1c2ccccc2C(O)(Cc2ccccc2)N1c1ccc2c(c1)OCO2 (stereo not drawn),-2.7,-8.3,1.5,10.7,-3.8,0.6,.
Cn1c(=O)c2c(ncn2CC(=O)NC2CCCCC2)n(C)c1=O,-2.2,-2.7,-4.0,4.8,-2.6,11.3*,-3.3
NC(=O)c1nsc(C(=O)N(CC(=O)NC2CCCCC2)c2ccc(Cl)cc2)c1N,-2.6,3.8,-2.6,-2.4,-1.7,-1.1,.
C(=C\c1ccccc1)/CSc1nnc(-c2ccccn2)n1Cc1ccco1,1.6,20.7,-3.3,-8.9,-2.2,-3.1,.
COc1ccccc1NC(=O)CSc1c2c(nc3ccccc13)CCC2,-1.2,-0.2,-2.8,-7.0,1.9,8.4*,-6.3
CC1(C)CC(=O)C/C(=N/NC(=O)C2CCN(S(=O)(=O)c3cccs3)CC2)C1,-2.8,-2.6,-5.9,8.7,-1.3,9.3*,1.7
Cc1ccccc1-c1nc(CN2CCN(C(=O)c3ccco3)CC2)c(C)o1,-3.0,-8.6,0.7,1.6,-1.4,8.9*,-4.7
CCOC(=O)c1c(C)[nH]c(C)c1C(=O)COC(=O)[C@@H](NC(=O)c1ccccc1OCC)C(C)C,-2.8,24.3,15.9,-12.2,-3.7,7.4*,-5.5
Clc1ccc2c(c1)-c1nnc(Br)n1-c1ccccc1S2,-4.8,-8.5,0.6,-4.8,-2.7,-1.5,.
Cc1nc(N2CCCCC2)c2sc(=S)n(C)c2n1,-2.9,1.3,-4.4,-2.9,-2.4,8.9*,4.6
O=C(c1cccc2ccccc12)n1nnc2ccccc21,-1.8,.,.,.,-0.6,10.2*,-6.2
COC(=O)c1nn(-c2ccccc2)c(Sc2ccc(OC)cc2)c1/C=N/O,-2.0,-0.4,-4.5,-12.0,0.1,6.5*,-3.7
COc1ccc(NC(=O)CSc2c3c(nc4ccccc24)CCCC3)c(OC)c1,-1.8,-8.3,-3.8,9.8,-1.3,0.0,.
O=C(COc1ccc2ccc(=O)oc2c1)N1CCc2ccccc21,-3.5,3.7,10.3,-8.7,-2.9,-1.1,.
COCCNC(=O)C(c1ccc(F)cc1)N(Cc1cccs1)C(=O)CCC(=O)Nc1ccccn1 (stereo not drawn),-2.2,-0.6,3.0,-7.9,-4.0,5.5*,-2.3
Cc1cc(Br)c(NC(=O)COC(=O)C2CCCCC2)c(Br)c1,.,-2.6,5.6,17.2,.,10.6*,-5.9
O=C1c2cccc3cccc(c23)C(=O)N1CC1CCN(CC(O)COc2ccc3ccccc3c2)CC1 (stereo not drawn),.,-26.4,-4.6,-11.5,.,-6.1,.
Cc1cc(C)n2nc(SC(C)C(=O)N3CCOCC3)nc2n1 (stereo not drawn),.,4.6,-1.1,-10.6,.,5.7,.
CCC(Sc1nc2sc(C(=O)OC)c(C)c2c(=O)n1N)C(=O)NCC1CCCO1 (stereo not drawn),-4.7,3.1,-9.8,-9.9,-1.8,-2.2,.
O=C1C[C@@H]2c3c(cccc3CN1Cc1ccc(Br)cc1)C[C@@H](O)[C@H]2O,.,5.0,-6.4,-15.8,.,.,.
Cc1ccc(OCCN2C(=O)NC3(CCc4ccccc4C3)C2=O)cc1 (stereo not drawn),-4.0,-4.4,1.0,1.4,-1.6,7.2*,-5.5
Cc1c(NC(=O)C(C)OC(=O)CCc2c[nH]c3ccccc23)c(=O)n(-c2ccccc2)n1C (stereo not drawn),.,6.8,-1.2,-7.2,.,11.9*,0.5
COc1ccc(-c2n[nH]c(=S)n2C2CCCCC2)cc1,-2.8,-6.8,-6.7,-5.3,6.5,7.6*,-3.7
C=CCNC(=S)NNC(=O)c1csc(C)c1CC,-4.0,10.1,8.4,-5.0,-5.6,-0.3,.
COc1ccc(-c2csc3nc(C(C)C)oc(=O)c23)cc1OC,-0.4,-7.7,-7.5,-13.8,-1.4,1.1,.
SMILES,IMP-1 inh,ATG4B inhibitor,HKDC1 inhibitor,PvdQ inh,VIM-2 inhibitor,MIN6 prolif-1,MIN6 prolif-2
O=C(O)/C=C/C(=O)OC1CC2CCC1C2 (stereo not drawn),-2.7,-3.8,-7.4,-13.1,0.0,-1.1,.
COCCCNc1nc(N)c([N+](=O)[O-])c(Nc2ccccc2OC)n1,-3.0,2.2,2.1,-9.2,-3.1,7.2*,3.3
COCCCn1c(-c2ccc(OC)cc2)nc2c1c(=O)[nH]c(=O)n2Cc1ccccc1,-3.4,1.3,2.5,-7.8,-3.0,0.0*,-4.0
Fc1ccccc1Cc1noc(CN2CCC(OCc3cccnc3)CC2)n1,0.0,-3.2,-15.4,-6.7,-0.2,7.7*,-3.0
Cn1cccc1C(C#N)c1ncc(C(F)(F)F)cc1Cl (stereo not drawn),-0.2,-1.1,5.4,-0.8,-0.3,-5.3,.
CCCCOC(=O)c1nc[nH]c1C(=O)OCCCC,-2.2,10.9,12.7,11.0,-2.1,-3.1,.
COc1ccccc1C(=O)NNC(=O)c1cccc(F)c1,-3.5,-1.4,-6.9,0.0,-3.5,-2.4,.
O=C(N/N=C/c1ccncc1)c1nc(-c2ccccc2)n2c1CCCCC2,0.3,-14.1,-1.4,-9.7,-4.3,8.3*,1.9
COc1ccc(Br)cc1/C=C/C(=O)NC(=S)Nc1ccc(CN2CCOCC2)cc1,-3.0,-1.6,0.4,-8.9,-7.8,-0.3,.
COc1ccc(/C=N/NC(=O)c2cnccn2)cc1O,-3.0,-2.3,10.4,-12.5,-4.6,0.0*,0.3
CC(=O)Nc1nnc(SCC(=O)NCc2ccc3c(c2)OCO3)s1,-2.6,0.8,5.2,4.7,-1.3,13.3*,-1.6
O=C(O)c1cc(-c2ccccc2Cl)n(-c2ccc(F)cc2)n1,-2.3,2.8,1.4,-8.0,-3.1,8.0*,-1.7
COc1ccc(-c2cc3c(=O)n(CC(=O)NCc4ccccc4OC)ncn3n2)cc1,-3.2,8.3,1.1,-20.0,-2.2,-0.9,.
Cc1sc(NC(=O)c2cccnc2)nc1-c1ccccc1,-1.4,-2.4,2.8,-10.2,0.3,4.8,.
COCCNC(=O)c1ccc(C)cc1C,-2.8,-9.6,-13.7,-19.1,-3.1,7.9*,0.6
Cc1cc(Nc2cccc(Cl)c2)nc(NCc2ccccc2)n1,-4.5,36.1,-3.9,0.2,-3.5,-5.8,.
COc1ccc(CCn2c(=N)c(S(=O)(=O)c3ccc(C)cc3)cc3c(=O)n4ccccc4nc32)cc1,0.5,-0.8,-3.0,-1.0,3.2,13.3*,-2.7

# Compound activity from PubChem.
